# Test system: not listed separately
# Experiment: Inhibition of Escherichia coli heat stable toxin A-stimulated cGMP accumulation in human T84 cells pretreated 10 mins before 1 nM toxin challenge measured after 10 mins of induction by ELISA
# Type: cell-based
row,Compound,IC50 [µM]
1,Cn1c2c(c(=O)n(C)c1=O)C(c1cccc(Br)c1)C1=C(N2)c2ccccc2C1=O (centres undefined),9.6
2,Cn1c2c(c(=O)n(C)c1=O)C(c1cc(F)cc(C(F)(F)F)c1)C1=C(N2)c2ccccc2C1=O (centres undefined),3.4
3,Cn1c2c(c(=O)n(C)c1=O)C(c1cc(C(F)(F)F)cc(C(F)(F)F)c1)C1=C(N2)c2ccccc2C1=O (centres undefined),2.5

# Test system: T84
# Experiment: Inhibition of Escherichia coli heat stable toxin A-stimulated cGMP accumulation in human T84 cells at 50 uM pretreated 10 mins before 250 nM toxin challenge measured after 10 mins of induction by ELISA
# Type: cell-based
# Outline: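 T84 cells preincubated 10 min with test compound, then left unstimulated (basal) or stimulated with 250 nM STa for 10 min; cGMP extracted and quantified by ELISA. Each plate included a vehicle control, and percent inhibition was calculated per plate.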
row,Compound,inhibition [%]
1,Cn1c2c(c(=O)n(C)c1=O)C(c1cccc(Br)c1)C1=C(CCC1=O)N2 (centres undefined),56
2,Cn1c2c(c(=O)n(C)c1=O)C(c1ccc(O)c(O)c1)C1=C(N2)c2ccccc2C1=O (centres undefined),26
3,Cn1c2c(c(=O)n(C)c1=O)C(c1cccc(Br)c1)C1=C(N2)c2ccccc2C1=O (centres undefined),86
4,Cn1c2c(c(=O)n(C)c1=O)C(c1ccc(F)c(F)c1F)C1=C(CC(c3ccco3)CC1=O)N2 (centres undefined),-3
5,Cn1c2c(c(=O)n(C)c1=O)C(c1ccc(F)c(F)c1F)C1=C(N2)c2ccccc2C1=O (centres undefined),62
6,CC1=C(C(N)=O)C(c2cc(C(F)(F)F)cc(C(F)(F)F)c2)c2c(n(C)c(=O)n(C)c2=O)N1 (centres undefined),8
7,Cn1c2c(c(=O)n(C)c1=O)C(c1cccc(F)c1)C1=C(N2)c2ccccc2C1=O (centres undefined),63
8,Cn1c2c(c(=O)n(C)c1=O)C(c1cc(F)cc(F)c1)C1=C(N2)c2ccccc2C1=O (centres undefined),63
9,Cn1c2c(c(=O)n(C)c1=O)C(c1cccc(Br)c1)C1=C(CC(c3ccco3)CC1=O)N2 (centres undefined),2
10,Cn1c2c(c(=O)n(C)c1=O)C(c1cccc(C#N)c1)C1=C(N2)c2ccccc2C1=O (centres undefined),23
11,Cn1c2c(c(=O)[nH]c1=O)C(c1cc(F)cc(C(F)(F)F)c1)C1=C(N2)c2ccccc2C1=O (centres undefined),-6
12,Cn1c2c(c(=O)n(C)c1=O)C(c1ccccc1)C1=C(N2)c2ccccc2C1=O (centres undefined),7
13,Cn1c2c(c(=O)n(C)c1=O)C(c1cc(F)cc(C(F)(F)F)c1)C1=C(N2)c2ccccc2C1=O (centres undefined),93
14,O=C1C2=C(Nc3[nH]c(=O)[nH]c(=O)c3C2c2cc(C(F)(F)F)cc(C(F)(F)F)c2)c2ccccc21 (centres undefined),56
15,Cn1c(=O)c2c(-c3cccc(Br)c3)c3c(nc2n(C)c1=O)-c1ccccc1C3=O,2
16,CC1=C(C(=O)Nc2nccs2)C(c2cccc(Br)c2)c2c(n(C)c(=O)n(C)c2=O)N1 (centres undefined),11
17,Cn1c2c(c(=O)n(C)c1=O)C(c1cccc(C(F)(F)F)c1F)C1=C(N2)c2ccccc2C1=O (centres undefined),80
18,O=C1C2=C(Nc3[nH]nc(-c4ccsc4)c3C2c2cc(C(F)(F)F)cc(C(F)(F)F)c2)c2ccccc21 (centres undefined),-2
19,Cn1c2c(c(=O)n(C)c1=O)C(c1cccc(C(F)(F)F)c1)C1=C(N2)c2ccccc2C1=O (centres undefined),73
20,Cn1c2c(c(=O)n(C)c1=O)C(c1cc(C(F)(F)F)cc(C(F)(F)F)c1)C1=C(N2)c2ccccc2C1=O (centres undefined),93
21,COc1cc(C2C3=C(Nc4c2c(=O)n(C)c(=O)n4C)c2ccccc2C3=O)ccc1O (centres undefined),29
22,Cn1c2c(c(=O)[nH]c1=O)C(c1cc(C(F)(F)F)cc(C(F)(F)F)c1)C1=C(N2)c2ccccc2C1=O (centres undefined),19
23,CC1=C(C(=O)Nc2ccccc2)C(c2cc(C(F)(F)F)cc(C(F)(F)F)c2)c2c(n(C)c(=O)n(C)c2=O)N1 (centres undefined),22
24,Cn1c2c(c(=O)[nH]c1=O)C(c1cccc(Br)c1)C1=C(N2)c2ccccc2C1=O (centres undefined),1
25,CC(C)C(=O)N1C2=C(C(=O)c3ccccc32)C(c2ccc(Cl)cc2)c2c1n(C)c(=O)n(C)c2=O (centres undefined),22
26,Cn1c2c(c(=O)n(C)c1=O)C(c1cc(F)cc(F)c1F)C1=C(N2)c2ccccc2C1=O (centres undefined),42

# Reference: ChEMBL document CHEMBL1158412, “Novel pyridopyrimidine derivatives as inhibitors of stable toxin a (STa) induced cGMP synthesis” (Bioorg Med Chem Lett, 2009)
